# Experimental data: ChEMBL document CHEMBL1833919, “Does the combination of optimal substitutions at the C²-, N⁵- and N⁸-positions of the pyrazolo-triazolo-pyrimidine scaffold guarantee selective modulation of the human A₃ adenosine receptors?” (Bioorg Med Chem, 2011)
# Experiments:
# Adenosine receptor A1 = target: T1, Adenosine receptor A1 (Homo sapiens, UniProt P30542); assay: Displacement of [3H]CCPA from human recombinant adenosine A1 receptor expressed in CHO cells after 3 hrs; assay type: cell-based
# T1 sequence (P30542 whole entry): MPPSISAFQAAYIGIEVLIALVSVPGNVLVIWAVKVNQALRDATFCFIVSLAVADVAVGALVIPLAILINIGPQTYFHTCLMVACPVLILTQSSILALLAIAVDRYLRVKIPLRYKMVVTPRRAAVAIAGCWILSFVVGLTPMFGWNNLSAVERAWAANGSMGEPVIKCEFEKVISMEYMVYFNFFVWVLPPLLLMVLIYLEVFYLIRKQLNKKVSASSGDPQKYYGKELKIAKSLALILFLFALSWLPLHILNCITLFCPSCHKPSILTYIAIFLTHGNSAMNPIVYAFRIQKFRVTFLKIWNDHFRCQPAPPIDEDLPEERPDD
# In short: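 CHO membranes (two-step spin, stored -80 °C), 20 μg protein, incubated 3 h at 25 °C in 200 μL 50 mM Tris/HCl pH 7.4 with 1 nM [3H]CCPA, 0.2 U/mL adenosine deaminase and a range of test concentrations. Nonspecific binding with 1 mM theophylline. Filtration and scintillation counting. Ki by Cheng-Prusoff; n = 3-6, geometric means, 95% CI.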
# Adenosine receptor A2a = Adenosine receptor A2a (Homo sapiens, UniProt P29274); assay: Displacement of [3H]NECA from human recombinant adenosine 2A receptor expressed in CHO cells after 3 hrs; assay type: cell-based
# Chain of Adenosine receptor A2a (P29274 whole entry): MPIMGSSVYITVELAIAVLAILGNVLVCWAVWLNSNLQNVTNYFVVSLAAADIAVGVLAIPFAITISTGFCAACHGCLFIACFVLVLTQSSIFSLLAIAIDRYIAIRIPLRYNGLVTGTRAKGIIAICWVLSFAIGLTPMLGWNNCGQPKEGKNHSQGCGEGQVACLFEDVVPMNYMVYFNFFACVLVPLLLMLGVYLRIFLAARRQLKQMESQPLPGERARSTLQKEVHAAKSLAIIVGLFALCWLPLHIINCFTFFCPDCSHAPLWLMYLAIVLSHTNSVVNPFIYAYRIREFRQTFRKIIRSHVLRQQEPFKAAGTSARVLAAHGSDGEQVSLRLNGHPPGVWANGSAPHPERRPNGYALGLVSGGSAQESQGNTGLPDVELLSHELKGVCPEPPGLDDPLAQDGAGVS
# In short: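 Membranes at 50 μg protein, incubated 3 h at 25 °C in 50 mM Tris/HCl, 10 mM MgCl2, pH 7.4 with 30 nM [3H]NECA and varied test concentrations. 100 μM R-PIA defined nonspecific binding. Bound ligand separated on glass-fiber filters and counted. Ki by Cheng-Prusoff; n = 3-6, geometric means, 95% CI.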
# Adenosine receptor A2b = target: T2, Adenosine receptor A2b (Homo sapiens, UniProt P29275); assay: Antagonist activity human recombinant adenosine 2B receptor expressed in CHO cells assessed as inhibition of NECA-stimulated adenylyl cyclase activity; assay type: functional, cell-based
# T2 sequence (P29275 whole entry): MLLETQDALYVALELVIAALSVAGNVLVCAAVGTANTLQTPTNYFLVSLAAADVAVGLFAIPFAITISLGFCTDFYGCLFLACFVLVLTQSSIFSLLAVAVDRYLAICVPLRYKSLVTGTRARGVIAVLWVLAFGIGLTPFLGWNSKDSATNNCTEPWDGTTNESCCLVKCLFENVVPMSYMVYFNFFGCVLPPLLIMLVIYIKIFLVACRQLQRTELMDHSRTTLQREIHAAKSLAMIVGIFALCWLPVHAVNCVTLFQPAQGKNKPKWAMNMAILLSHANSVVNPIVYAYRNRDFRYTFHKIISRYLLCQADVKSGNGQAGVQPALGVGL
# In short: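 Membranes from hA2B-expressing CHO cells, single 54,000g 30-min spin, resuspended in 50 mM Tris/HCl pH 7.4 and used at once. Incubated 20 min with about 150,000 cpm [α-32P]ATP, no EGTA or NaCl. IC50 from concentration-dependent inhibition of NECA-stimulated adenylyl cyclase, converted to Ki; n = 3-6, geometric means with 95% confidence limits.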
# Adenosine receptor A3 = target: T3, Adenosine receptor A3 (Homo sapiens, UniProt P0DMS8); assay: Displacement of [3H]NECA from human recombinant adenosine A3 receptor expressed in CHO cells after 3 hrs; assay type: cell-based
# T3 sequence (P0DMS8 whole entry): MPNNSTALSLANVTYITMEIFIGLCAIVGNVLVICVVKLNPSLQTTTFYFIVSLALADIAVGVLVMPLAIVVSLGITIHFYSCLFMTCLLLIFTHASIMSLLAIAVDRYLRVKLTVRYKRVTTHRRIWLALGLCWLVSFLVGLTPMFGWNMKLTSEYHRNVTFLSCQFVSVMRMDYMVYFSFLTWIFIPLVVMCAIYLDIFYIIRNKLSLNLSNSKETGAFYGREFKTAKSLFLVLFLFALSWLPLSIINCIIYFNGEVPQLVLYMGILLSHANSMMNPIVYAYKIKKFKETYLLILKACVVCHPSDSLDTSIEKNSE
# In short: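 20 μg membrane protein in 50 mM Tris/HCl, 1 mM EDTA, 10 mM MgCl2, pH 8.25 with 10 nM [3H]NECA and test compound over a concentration range, 3 h at 25 °C. Nonspecific binding with 100 μM R-PIA. Filtration, then counting. Ki via Cheng-Prusoff; n = 3-6, geometric means with 95% CI.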
# [1] = target: Adenosine receptors; A1 & A3 (Homo sapiens) (UniProt P30542+P0DMS8); assay: Selectivity ratio of Ki for human recombinant adenosine A1 receptor to Ki for human recombinant adenosine A3 receptor
# Homo sapiens = species: Homo sapiens; assay: Selectivity ratio of Ki for human recombinant adenosine 2a receptor to Ki for human recombinant adenosine A3 receptor
Structure (SMILES),Ki (Adenosine receptor A1),Ki (Adenosine receptor A2a),Ki (Adenosine receptor A2b),Ki (Adenosine receptor A3),Ratio Ki [1],Ratio Ki (Homo sapiens)
O=C(Nc1nc2nn(CCc3ccccc3)cc2c2nc(-c3ccc(F)cc3)nn12)c1ccccc1,395 nM,4040 nM,> 30000 nM,17.1 nM,23.1,236
Cn1cc2c(nc(NC(=O)Nc3ccccc3)n3nc(-c4ccc(Br)cc4)nc23)n1,> 10000 nM,2360 nM,> 10000 nM,2.5 nM,> 4000,944
Cn1cc2c(nc(NC(=O)Nc3ccc(F)cc3)n3nc(-c4ccc(Br)cc4)nc23)n1,> 30000 nM,5930 nM,> 10000 nM,1.72 nM,> 17400,3450
COc1ccc(NC(=O)Nc2nc3nn(C)cc3c3nc(-c4ccc(-c5ccccc5)cc4)nn23)cc1,> 100000 nM,> 100000 nM,> 10000 nM,2.1 nM,> 47600,> 47600
Cn1cc2c(nc(NC(=O)Nc3ccc(F)cc3)n3nc(-c4ccc(Cl)cc4)nc23)n1,> 30000 nM,1060 nM,> 10000 nM,5.3 nM,> 5660,200
COc1ccc(NC(=O)Nc2nc3nn(C)cc3c3nc(-c4ccc(C(F)(F)F)cc4)nn23)cc1,> 100000 nM,> 100000 nM,> 10000 nM,2.36 nM,> 42400,> 42400
COc1ccc(-c2nc3c4cn(CCc5ccccc5)nc4nc(NC(=O)c4ccccc4)n3n2)cc1,831 nM,25200 nM,> 10000 nM,28.9 nM,28.8,872
Cn1cc2c(nc(NC(=O)Nc3ccccc3)n3nc(-c4ccc(-c5ccccc5)cc4)nc23)n1,> 30000 nM,> 30000 nM,> 10000 nM,5.9 nM,> 5090,> 5090
O=C(Cc1ccccc1)Nc1nc2nn(CCc3ccccc3)cc2c2nc(-c3ccc(Br)cc3)nn12,> 10000 nM,> 10000 nM,> 10000 nM,> 10000 nM,,
Cn1cc2c(nc(NC(=O)Nc3ccc(F)cc3)n3nc(-c4ccc(-c5ccccc5)cc4)nc23)n1,> 100000 nM,> 100000 nM,> 10000 nM,4.06 nM,> 24600,> 24600
Cn1cc2c(nc(N)n3nc(-c4ccc(-c5ccccc5)cc4)nc23)n1,> 100000 nM,> 30000 nM,> 10000 nM,147 nM,> 680,> 204
COc1ccc(NC(=O)Nc2nc3nn(C)cc3c3nc(-c4ccc(Cl)cc4)nn23)cc1,6490 nM,1460 nM,> 10000 nM,1.33 nM,4880,1100
O=C(Cc1ccccc1)Nc1nc2nn(CCc3ccccc3)cc2c2nc(-c3ccc(F)cc3)nn12,232 nM,571 nM,> 30000 nM,3.34 nM,69.5,171
O=C(Cc1ccccc1)Nc1nc2nn(CCc3ccccc3)cc2c2nc(-c3ccco3)nn12,,,,45 nM,2.67,1.33
O=C(Cc1ccccc1)Nc1nc2nn(CCc3ccccc3)cc2c2nc(-c3ccccc3)nn12,192 nM,614 nM,> 30000 nM,3.02 nM,63.6,203
Cn1cc2c(nc(NC(=O)Nc3ccccc3)n3nc(-c4ccc(C(F)(F)F)cc4)nc23)n1,12900 nM,36000 nM,> 10000 nM,3.44 nM,3750,10500
Cn1cc2c(nc(NC(=O)Nc3ccccc3)n3nc(-c4ccc(Cl)cc4)nc23)n1,5550 nM,987 nM,> 10000 nM,1.71 nM,3250,577
O=C(Nc1nc2nn(CCc3ccccc3)cc2c2nc(-c3ccc(Cl)cc3)nn12)c1ccccc1,221 nM,19400 nM,> 30000 nM,11.4 nM,19.4,1700
O=C(Cc1ccccc1)Nc1nc2nn(CCc3ccccc3)cc2c2nc(-c3ccc(Cl)cc3)nn12,932 nM,3090 nM,> 30000 nM,,110,364
Cn1cc2c(nc(NC(=O)Nc3ccccc3)n3nc(-c4ccco4)nc23)n1,,,,,3710,2380
Cn1cc2c(nc(N)n3nc(-c4ccc(C(F)(F)F)cc4)nc23)n1,> 100000 nM,6930 nM,> 10000 nM,304 nM,> 329,22.8
COc1ccc(NC(=O)Nc2nc3nn(C)cc3c3nc(-c4ccc(Br)cc4)nn23)cc1,> 10000 nM,8400 nM,> 10000 nM,1.95 nM,> 5130,4310
Cn1cc2c(nc(NC(=O)Nc3ccc(F)cc3)n3nc(-c4ccc(C(F)(F)F)cc4)nc23)n1,4420 nM,> 30000 nM,> 10000 nM,1.91 nM,2310,> 15700
